This is a sample that favours compounds with a hit; in the whole collection about 2.3% have one here.
C8 TRAIL sens = caspase-8 TRAIL sensitization. AID 624354. inhibition (viability loss, TRAIL sensitization), % at 10 µM. 360,000 tested, 1% active. NB7+C8 cells + TRAIL, ATPlite viability luminescence;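 active = compounds causing at least 50% loss of cell viability in the single-dose screen, relative to plate controls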
STAT3 act = increases IL-6 driven STAT3 reporter signal; U3A cells, IL-6 STAT3-luciferase reporter, luminescence; 100% = signal with IL-6 EC80 alone; 190,000 tested, 0.91% active; activation (% of control), % at 5.6 µM; AID 871;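 active = activation above the screen-wide mean of compound activation plus 3 SD, cut at about 130% in these data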;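 also: 0% = background luminescence of wells with medium and substrate only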
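Material: STAT3-luciferase reporter U3A cells; Probe or stimulus: IL-6 (33 ng/mL); Incubation: compound pre-incubation 1 h before IL-6, then 6 h stimulation at 37 °C; Technique: luminescence from STAT3-driven luciferase reporter; Evaluation: % activation versus median of IL-6-stimulated wells; Controls: IL-6-only high control.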
STAT3 blocker = reduces IL-6 driven STAT3 reporter signal; 190,000 tested, 0.89% active; inhibition, % at 5.5 µM; U3A cells, IL-6 STAT3-luciferase reporter, luminescence; host cell line lacks STAT1;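 active = inhibition above the mean inhibition across all screened compounds plus 3 SD, cut at about 44% in these data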;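 also: 0% = DMSO only wells and 100% = 100 µM nifuroxazide control wells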
STAT1 blocker = STAT1 signaling inhibition; NIH 3T3 STAT1-luciferase reporter, IFN-gamma, luminescence; AID 920; 200,000 tested, 0.35% active; inhibition, % at 5.5 µM;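 active = inhibition above a set limit, the mean inhibition across all tested compounds plus 3 SD, cut at about 34% in these data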;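 also: 0% = IFN-gamma with DMSO and 100% = IFN-gamma with 300 µM nifuroxazide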
HSP90 inh = blocks HSP90-mediated luciferase refolding in reticulocyte lysate. inhibition, % at 5.6 µM. AID 1789. Rabbit reticulocyte lysate, luciferase refolding luminescence, 3 h. 290,000 tested, 0.91% active;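 active = inhibition above the screen-wide mean plus 3 SD, computed separately per campaign, cut at about 16% in these data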;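 also: 0% = DMSO wells and 100% = 60 µM geldanamycin wells; inhibitors lower the luminescence because luciferase stays unfolded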
PPC-1+TRAIL kill = PPC-1 cancer cell killing with TRAIL present | PPC-1 cells + TRAIL, ATPLite viability luminescence | cell killing (% activity), % at 4 µM or 5 µM | 220,000 tested, 0.41% active;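 active = cell killing above 50% in the first pass at 4 µM, then a duplicate retest at 5 µM averaging 50% or more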;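 also: plate controls were cells with TRAIL plus DMSO for no effect and medium-only wells lacking cells for full effect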
* marks the source's active call; other numbers are inactive results; nt = no result shown.

SMILES	C8 TRAIL sens	STAT3 act	STAT3 blocker	STAT1 blocker	HSP90 inh	PPC-1+TRAIL kill
CC[C@@H]1C(c2ccc(F)cc2)=NN(c2ccccc2)[C@H]1C(=O)N1CCOC1=O	-1	nt	nt	nt	nt	nt
CCOc1ccccc1Nc1ccc(C(=O)O)cc1NC(C)=O	5	99	7	16	-3	54*
O=C(CN1C(=O)C2CCCCC2C1=O)OCC(=O)c1ccc(F)cc1 (stereo not given)	-12	nt	nt	nt	nt	nt
O=[N+]([O-])c1ccc2nc(-c3ccccc3)oc2c1	-11	97	15	-54	2	8
COc1ccc(-c2cnnc(N/N=C/c3ccc(O)c(OC)c3)n2)cc1	59*	100	3	-20	0	39
Cc1ccc2c(c1)C(O)(c1c(C)[nH]c3ccccc13)C(=O)N2 (stereo not given)	7	134*	-39	3	3	9
CC(=O)Oc1c(C)cc(Cl)cc1C(=O)Nc1ccc([N+](=O)[O-])cc1Cl	31	63	46*	3	1	39
O=C(COc1ccc(Cl)cc1)N(Cc1ccco1)C1CCS(=O)(=O)C1 (stereo not given)	9	nt	nt	nt	3	-5
O=C(NCCS(=O)(=O)NCCc1ccccc1)c1ccccc1	2	nt	nt	nt	nt	nt
COC(=O)c1ccc(/C=C/c2nc3ccccc3c(=O)[nH]2)cc1	53*	nt	nt	nt	8	nt
CCCCN(CC)S(=O)(=O)c1ccc(C(=O)N=c2sc3cc(NC(C)=O)ccc3n2C)cc1	61*	104	2	-6	1	9
CC(=O)Nc1sc(N/N=C\c2ccccc2Cl)nc1-c1cccs1	17	115	-17	-27	-1	22
COc1cc(OC)cc(C(=O)Nc2cccc3ccccc23)c1	1	nt	nt	nt	4	nt
Cc1nn(-c2ccccc2)c(Cl)c1C(=O)N1CCN(C)CC1	-6	101	0	-8	-5	-2
COc1cc(-c2nnn(CC(=O)N3CCOCC3)n2)cc(OC)c1OC	-10	99	6	0	-2	11
CCC1CCCCN1c1ccc([N+](=O)[O-])cc1/C=N/NC(=O)Cn1c2ccccc2c(=O)c2ccccc21 (stereo not given)	74*	109	-10	-7	3	22
Nc1nc2sc3c(c2cc1C(=O)NCC(=O)O)CCCC3	52*	nt	nt	nt	2	nt
C/C(=N\NC(=O)c1cccc(O)c1)c1cccc(NC(=O)c2ccc(F)cc2)c1	57*	nt	nt	nt	0	nt
COc1cc(NC(=O)c2c(F)c(F)c(F)c(F)c2F)c(OC)cc1Cl	76*	115	-15	-11	-1	6
COC(=O)c1cccc(NC(=O)c2cc3ccccc3o2)c1	50*	nt	nt	nt	16	nt
Cc1ccc(C(=O)Cn2c3[n+](c4ccccc42)CC(O)CS3)cc1 (stereo not given)	-3	105	-2	-4	0	20
O=Nc1ccc(NO)c2ccccc12	71*	nt	nt	nt	nt	nt
CCOC(=O)c1sc(NC(C)=O)nc1C	6	99	8	-9	5	35
FC(F)(F)c1cccc(-c2nc3nc(Cl)c(Cl)nc3[nH]2)c1	53*	nt	nt	nt	4	29
CC(C)(C)OC(=O)NCCCC[C@H](NC(=O)c1nc[nH]c1C(=O)NC(c1ccccc1)c1ccccc1)C(=O)OC(C)(C)C	53*	nt	nt	9	7	5
SMILES	C8 TRAIL sens	STAT3 act	STAT3 blocker	STAT1 blocker	HSP90 inh	PPC-1+TRAIL kill
Cc1ccc(C2=NNC(c3cccc(F)c3)S2)cc1 (stereo not given)	66*	35	78*	48*	5	nt
O=C(O)C(=O)Nc1ncn[nH]1	-14	nt	nt	nt	nt	nt
O=C(NNC(=O)c1cc2ccccc2cc1O)c1cccs1	6	nt	nt	nt	-1	nt
C=C1C(=O)OC2C=C(CO)C3OC3C3OC3(C)CC(OC(=O)/C(=C/C)COC(C)=O)C12 (stereo not given)	63*	nt	nt	nt	nt	nt
COc1ccc(-c2nn(-c3ccccc3)cc2/C=N/N=C(N)N)cc1OC	25	96	3	6	-4	55*
Clc1nc(Cl)c2ncn(-c3ccccc3)c2n1	65*	nt	nt	nt	nt	nt
Cc1cc(N/N=C/c2ccc(O)cc2O)nc(-n2nc(C)cc2C)n1	36	85	13	-3	2	55*
CN(C(=O)c1ccc(NC(=O)Cc2ccc(NC(=O)C3CCCN(C(=O)C4CCCC4)C3)cc2)cc1)C1CC1 (stereo not given)	-9	nt	nt	nt	nt	nt
COc1ccc(N=C(C)C2C(=O)c3ccccc3C2=O)cc1	74*	nt	nt	nt	nt	nt
Cc1c(C(=O)Nc2ccccc2)sc2nc(-c3ccccc3)cn12	15	83	23	-29	-3	27
Cc1ccc(S(=O)(=O)N(CC(=O)Nc2ccc(Cl)c([N+](=O)[O-])c2)C2CCCCC2)cc1	4	107	-13	-1	1	-1
NC(=O)Nc1ccc(Oc2ncc(C(F)(F)F)cc2Cl)cc1	4	96	11	3	0	16
NC(c1csc(NC(=O)Nc2ccc(OC(F)(F)F)cc2)n1)C1CCCCC1 (stereo not given)	85*	nt	nt	nt	nt	nt
CSc1ccc(C2c3[nH]c4ccccc4c3CCN2C(=O)c2cc(C)n(C)n2)cc1 (stereo not given)	nt	148*	-47	-35	0	10
Cc1cccc2sc(NNC(=O)c3ccc(S(=O)(=O)N4CC(C)CC(C)C4)cc3)nc12 (stereo not given)	66*	108	-10	11	6	27
c1cc2c3c(cccc3c1)-c1cnccc1-2	5	nt	nt	nt	nt	nt
CC(C)C(=O)Nc1cccc(-c2nc3ncccc3o2)c1	4	nt	nt	nt	0	nt
CCc1ccc(/C=N/Nc2ncnc3nc[nH]c23)cc1	60*	nt	nt	nt	4	42
Cc1cc(N/N=C\c2ccccc2)nc(-c2ccccc2O)n1	56*	93	5	-13	-1	34
COc1ccc(Nc2nc(C)cc(C)c2C#N)c(OC)c1	-18	nt	nt	nt	-3	nt
CCN1CCN(C(=O)c2ccc(-c3nc4ccccc4s3)s2)CC1	24	88	19	-32	2	10
CN(C)S(=O)(=O)c1ccc(N2CCN(S(=O)(=O)c3ccc(F)cc3)CC2)c(Cl)c1	53*	97	6	2	-10	28
COc1ccc(Cl)cc1C(=O)Nc1ccc2c(c1)OCO2	2	151*	-55	-38	-3	27
COc1ccc(C2C(C(=O)N3CCN(c4ccccc4F)CC3)c3ccccc3C(=O)N2C)cc1 (stereo not given)	67*	96	8	-1	3	5
Cc1cc(C)n(-c2nc3ccccc3s2)n1	5	101	1	-26	-2	16
O=C(Nc1ccc(O)cc1)c1ccc2c(c1)C(=O)N(Cc1ccccc1)C2=O	63*	nt	nt	nt	0	nt
C=CCOc1cccc(/C=C/c2nc3ccccc3c(=O)[nH]2)c1	57*	nt	nt	nt	-1	nt
Fc1ccc2[nH]c3c(Cl)ncnc3c2c1	-14	113	-13	-9	1	4
COc1cccc(NC(=O)CN(C)C(=O)CCSc2ccc(C)cc2)c1	4	nt	nt	nt	nt	nt

Bioassay records from PubChem BioAssay.
